From paper PMC8842743 (Journal of Alzheimer's Disease Reports, 2022)

What was measured:
[1] = Clinical multiple-dose pharmacokinetics; format: in vivo, human; details: for AUCτ,ss / CLR / t1/2 / tmax: day 14; for AUCτ,ss / CLR / t1/2 / Cmax: geometric mean (CV%); for tmax: median (range); for Cmax: day 14 steady state
Outline: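 Healthy subjects took daily oral doses for 14 days. Plasma was sampled up to 24 h after the first dose, before the day-14 dose and up to 120 h after it, plus pre-dose troughs every 2 days to assess steady state. Clearance, apparent volume, tmax and t1/2 were reported. Accumulation ratio = AUCτ,ss divided by first-dose AUCτ, per subject.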

[2] = target: T1, Renin recombinant human enzyme (Homo sapiens, UniProt P00797); assay: Renin FRET assay; format: biochemical; details: read-out: Renin FRET Assay Absolute IC50; n = 1/2; value (SD)
T1 sequence (P00797 67-406): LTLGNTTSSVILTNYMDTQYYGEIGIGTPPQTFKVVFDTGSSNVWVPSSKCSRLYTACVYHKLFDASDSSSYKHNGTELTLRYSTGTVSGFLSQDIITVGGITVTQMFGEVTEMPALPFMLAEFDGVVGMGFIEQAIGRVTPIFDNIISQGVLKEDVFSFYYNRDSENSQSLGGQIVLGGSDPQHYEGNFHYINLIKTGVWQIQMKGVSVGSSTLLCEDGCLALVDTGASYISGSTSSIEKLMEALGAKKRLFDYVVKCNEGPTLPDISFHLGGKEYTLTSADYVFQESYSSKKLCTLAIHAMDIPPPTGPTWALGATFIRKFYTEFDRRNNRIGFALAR

[3] = test system: Aβ1-x in plasma and CSF of beagle dogs; assay: Pharmacodynamics in cannulated beagle dogs; format: in vivo, dog; details: 1.5 mg/kg oral
Outline: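 Six male cannulated beagle dogs received a single 1.5 mg/kg oral dose in 1% hydroxyethylcellulose. Plasma was sampled pre-dose and at 0.5–48 h. CSF was sampled 0.5 h pre-dose (baseline) and at 3, 6, 9, 24 and 48 h. Aβ1–x was measured by sandwich ELISA (m266.2 capture, biotinylated 3D6 reporter), averaged across dogs and expressed relative to baseline. Statistics: ANOVA with Tukey post hoc.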

[4] = Clinical single-dose plasma pharmacokinetics; format: in vivo, human; details: for Cmax / AUC (0∞) / t1/2 / CLR: geometric mean (CV%); for tmax: median (range)
Outline: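 Healthy subjects received single oral doses of placebo or 0.1 mg (n = 3 per group), or 0.4, 1.6, 5, 15 or 45 mg (n = 8 per group). Plasma was sampled immediately pre-dose and up to 120 h post-dose. Reported parameters were Cmax, tmax, terminal t1/2, AUC0–∞, clearance and apparent volume of distribution.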

For COc1cnc(C(=O)Nc2ccc(F)c([C@]34CN(c5ncc(F)cn5)C[C@H]3CSC(N)=N4)c2)cn1 [LY3202626], the “AUCτ,ss” value ([1]; multiple dose 1 mg) was 38.6 (25) ng·h/mL, the CLR ([1]; multiple dose 1 mg) was 1.61 (46) L/h and the t1/2 ([1]; multiple dose 1 mg) was 33.1 (38) h. For the same compound, the tmax ([1]; multiple dose 1 mg) was 4.04 (3.98–4.23) h, the Cmax ([1]; multiple dose 1 mg, n = 8) was 2.57 (25) ng/mL and the “AUCτ,ss” value ([1]; multiple dose 6 mg) was 151 (54) ng·h/mL. For the same compound, the CLR ([1]; multiple dose 6 mg) was 1.09 (86) L/h, the t1/2 ([1]; multiple dose 6 mg) was 38.1 (29) h and the tmax ([1]; multiple dose 6 mg) was 3.87 (1.95–4.00) h. For the same compound, the Cmax ([1]; multiple dose 6 mg, n = 9) was 11.2 (71) ng/mL, the “AUCτ,ss” value ([1]; multiple dose 26 mg) was 1020 (50) ng·h/mL and the CLR ([1]; multiple dose 26 mg) was 1.29 (39) L/h. The t1/2 ([1]; multiple dose 26 mg) was 46.3 (25) h, the tmax ([1]; multiple dose 26 mg) was 4.03 (2.00–5.78) h and the Cmax ([1]; multiple dose 26 mg, n = 9) was 72.8 (61) ng/mL. For the same compound, the IC50 [2] was over 14 µM, the “time CSF Aβ1-x remained significantly suppressed after dosing” value [3] was 24 h and the “maximal reduction of CSF Aβ1-x” value ([3]; 9 h time point) was about 80%. The “reduction of plasma Aβ1-x” value ([3]; 48 h time point) was “approximately 40%”, the “suppression of plasma Aβ1-x levels” value ([3]; by 2 h after dosing, vs baseline) was “up to 80%” and the Renal clearance ([4]; healthy subjects, across dose levels) was “approximately 1 L/h”. For the same compound, the Apparent oral clearance ([4]; healthy subjects, across dose levels except 15 mg) was “approximately 26 L/h”, the “terminal t1/2” value ([4]; healthy subjects, single oral doses, plasma) was “approximately 20 h” and the Cmax ([4]; single dose 0.1 mg, n = 3) was 0.169 (50) ng/mL. For the same compound, the tmax ([4]; single dose 0.1 mg) was 3.08 (3.00–6.00) h, the Cmax ([4]; single dose 0.4 mg, n = 8) was 0.486 (81) ng/mL and the tmax ([4]; single dose 0.4 mg) was 3.55 (3.00–8.00) h. The Cmax ([4]; single dose 1.6 mg, n = 8) was 2.89 (70) ng/mL, the “AUC (0∞)” value ([4]; single dose 1.6 mg) was 60.6 (49) ng·h/mL and the t1/2 ([4]; single dose 1.6 mg) was 23.0 (21) h. The tmax ([4]; single dose 1.6 mg) was 3.00 (3.00–4.00) h, the Cmax ([4]; single dose 5 mg, n = 8) was 7.91 (56) ng/mL and the “AUC (0∞)” value ([4]; single dose 5 mg) was 197 (38) ng·h/mL. The CLR ([4]; single dose 5 mg) was 1.09 (64) L/h, the t1/2 ([4]; single dose 5 mg) was 19.8 (42) h and the tmax ([4]; single dose 5 mg) was 4.03 (2.90–24.12) h. The Cmax ([4]; single dose 15 mg, n = 8) was 21.3 (77) ng/mL, the “AUC (0∞)” value ([4]; single dose 15 mg) was 393 (84) ng·h/mL and the CLR ([4]; single dose 15 mg) was 0.829 (37) L/h. For the same compound, the t1/2 ([4]; single dose 15 mg) was 19.5 (25) h, the tmax ([4]; single dose 15 mg) was 3.01 (1.98–4.00) h and the Cmax ([4]; single dose 45 mg, n = 8) was 92.5 (47) ng/mL. The “AUC (0∞)” value ([4]; single dose 45 mg) was 1680 (34) ng·h/mL, the CLR ([4]; single dose 45 mg) was 1.03 (53) L/h and the t1/2 ([4]; single dose 45 mg) was 21.5 (19) h. For the same compound, the tmax ([4]; single dose 45 mg) was 2.54 (2.00–4.07) h.
